Experiments:
Cavia porcellus = species: Cavia porcellus; assay: Negative inotropy measured as the concentration required to depress contraction in the isolated Langendorff-perfused guinea pig heart by 25%; type: functional
Method in brief: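 Hearts from male guinea pigs were Langendorff-perfused with Krebs-Henseleit solution at 37 °C. Force and rate of contraction were measured with a force transducer attached to the apex.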

[1] = In vitro calcium antagonist activity was assessed against calcium induced constriction of potassium-depolarized rat aorta; type: functional, tissue-based
Method in brief: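 Spirally cut rat aortic strips, one end fixed and the other on a force transducer, in modified Krebs-Henseleit with 45 mM K⁺ and no calcium. CaCl2 is added to a final 2 mM Ca²⁺ and the contraction tension is recorded. After draining, refilling and 45 min, the challenge is repeated with the compound in the saline. The concentration giving 50% reduction of the response is recorded.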

Rattus norvegicus = species: Rattus norvegicus; assay: In vitro calcium antagonist activity was assessed against calcium induced constriction of potassium -depolarized rat aorta by 50%
Canis familiaris [2] = assay: Percent decrease in coronary vascular resistance in dogs after intravenous dosage of 150 ug/kg compound
Canis familiaris [3] = assay: Percent decrease in coronary vascular resistance in dogs after intravenous dosage of 1500 ug/kg compound; type: functional, Canis lupus familiaris
Method in brief: (§1)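 Given intravenously to instrumented, anesthetized dogs. Coronary blood flow was measured by hydrogen clearance. Coronary vascular resistance was derived as arterial blood pressure divided by coronary flow.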

Canis familiaris [4] = assay: Percent decrease in coronary vascular resistance in dogs after intravenous dosage of 450 ug/kg compound; type: functional, Canis lupus familiaris; method in brief: as §1
[5] = Compound was tested for the plasma half life in dogs; type: functional
[6] = Compound was tested for the volume of distribution in dogs; type: functional, organism-based

Row | SMILES | -Log IC25 (Cavia porcellus) | -Log IC50 [1] | other results
1 | CCO/C(O)=C1\C(COCCN(C)C)=NC(C)=C(C(=O)OC)C1c1cccs1 (stereo not given) | 6.6 | 6.9 | 
2 | CCO/C(O)=C1\C(COCCN2CCOCC2)=NC(C)=C(C(=O)OC)C1c1ccccc1Cl (stereo not given) | 7.5 | 7.8 | 
3 | CCO/C(O)=C1\C(COCCN)=NC(C)=C(C(=O)OC)C1c1cccc(Cl)c1 (stereo not given) | 6.6 | 7.9 | 
4 | CCO/C(O)=C1\C(COCCN2CCN(C(C)C)CC2)=NC(C)=C(C(=O)OC)C1c1ccccc1Cl (stereo not given) | 8 | 8.2 | 
5 | CCO/C(O)=C1\C(COCCN)=NC(C)=C(C(=O)OC)C1c1ccc(Cl)cc1 (stereo not given) | 6 | 6 | 
6 | COC(=O)C1=C(C)NC(C)=C(C(=O)OC)C1c1ccccc1[N+](=O)[O-] [NIFEDIPINE] | 7.5 |  | IC50 (Rattus norvegicus): 3.98 nM
7 | CCO/C(O)=C1\C(COCCN)=NC(C)=C(C(=O)OC)C1c1cccc(C(F)(F)F)c1Cl (stereo not given) | 7.3 | 8.5 | Decrease (Canis familiaris [2]): 52.6%; Decrease (Canis familiaris [3]): 81.7%; Decrease (Canis familiaris [4]): 75.7%
8 | CCOC(=O)C1=C(COCCN)NC(C)=C(C(=O)OC)C1c1ccccc1Cl (stereo in doubt; 17) [AMLODIPINE] |  | 8.1 | Decrease (Canis familiaris [2]): 35.4%; Decrease (Canis familiaris [3]): 76.9%; Decrease (Canis familiaris [4]): 69.5%
9 | CCOC(=O)C1=C(COCCN)NC(C)=C(C(=O)OC)C1c1ccccc1Cl (stereo in doubt; 19) [AMLODIPINE] |  | 5.8 | 
10 | CCO/C(O)=C1\C(COCCN2CCC(N(C)C)CC2)=NC(C)=C(C(=O)OC)C1c1ccccc1Cl (stereo not given) | 7.1 | 6.4 | 
11 | CCOC(=O)C1=C(COCCN)NC(C)=C(C(=O)OC)C1c1ccccc1Cl (stereo in doubt; 18) [AMLODIPINE] |  | 8.7 | 
12 | CCO/C(O)=C1\C(COCCN2CCN(C)CC2)=NC(C)=C(C(=O)OC)C1c1ccccc1Cl (stereo not given) | 7.9 | 8 | 
13 | CCO/C(O)=C1\C(COCCNC)=NC(C)=C(C(=O)OC)C1c1c(F)cccc1Cl (stereo not given) | 7.6 | 7.9 | 
14 | CCO/C(O)=C1\C(COCCN(C)C)=NC(C)=C(C(=O)OC)C1c1ccncc1 (stereo not given) | 6 | 6.1 | 
15 | CCO/C(O)=C1\C(COCCN2CCN(c3ccc(F)cc3)CC2)=NC(C)=C(C(=O)OC)C1c1ccccc1Cl (stereo not given) | 7.3 | 7.9 | 
16 | CCO/C(O)=C1\C(COCCN2CCN(Cc3ccc(Cl)cc3)CC2)=NC(C)=C(C(=O)OC)C1c1ccccc1Cl (stereo not given) | 7.4 | 8 | 
17 | CCO/C(O)=C1\C(COCCN(C)C)=NC(C)=C(C(=O)OC)C1c1ccccc1Cl (stereo not given) | 7.5 | 8.1 | Decrease (Canis familiaris [2]): 64.8%; Decrease (Canis familiaris [3]): 74.7%; Decrease (Canis familiaris [4]): 68.9%

Row | SMILES | -Log IC25 (Cavia porcellus) | -Log IC50 [1] | other results
18 | CCO/C(O)=C1\C(COCCN(C)C)=NC(C)=C(C(=O)OC)C1c1cccc2ccccc12 (stereo not given) | 7.7 | 7.1 | 
19 | CCO/C(O)=C1\C(COCCCN(C)C)=NC(C)=C(C(=O)OC)C1c1ccccc1Cl (stereo not given) | 8.6 | 8.6 | 
20 | COC(=O)C1=C(C)NC(C)=C(C(=O)OCCN(C)Cc2ccccc2)C1c1cccc([N+](=O)[O-])c1 (stereo not given) |  |  | Plasma half life [5]: 17 h; Vd [6]: 3.5 L/kg
21 | CCO/C(O)=C1\C(COCCN(C)C)=NC(C)=C(C(=O)OC)C1c1cccc([N+](=O)[O-])c1 (stereo not given) | 7.1 | 8 | 
22 | CCO/C(O)=C1\C(COCCN)=NC(C)=C(C(=O)OC)C1c1ccccc1F (stereo not given) | 6.6 | 7.8 | 
23 | CCO/C(O)=C1\C(COCCNC)=NC(C)=C(C(=O)OC)C1c1ccccc1Cl (stereo not given) | 7.5 | 8.5 | Decrease (Canis familiaris [2]): 46.2%; Decrease (Canis familiaris [3]): 78.6%; Decrease (Canis familiaris [4]): 73.8%
24 | CCO/C(O)=C1\C(COCCN2CCCC2)=NC(C)=C(C(=O)OC)C1c1ccccc1Cl (stereo not given) | 7.7 | 7.9 | 
25 | CCO/C(O)=C1\C(COCCN(C)C)=NC(C)=C(C(=O)OC)C1c1ccccc1C(F)(F)F (stereo not given) | 7.6 | 7.4 | 
26 | CCO/C(O)=C1\C(COCCCN2CCN(C)CC2)=NC(C)=C(C(=O)OC)C1c1ccccc1Cl (stereo not given) | 8.2 | 8.4 | 
27 | CCO/C(O)=C1\C(COCCN(C)Cc2ccccc2)=NC(C)=C(C(=O)OC)C1c1ccccc1Cl (stereo not given) | 7.3 | 7.4 | 
28 | CCO/C(O)=C1\C(COCCNC)=NC(C)=C(C(=O)OC)C1c1ccccc1C (stereo not given) | 7.2 | 7.2 | 
29 | CCO/C(O)=C1\C(COCCN)=NC(C)=C(C(=O)OC)C1c1cccc(Cl)c1Cl (stereo not given) | 6.6 | 7.9 | 
30 | CCO/C(O)=C1\C(COCCN)=NC(C)=C(C(=O)OC)C1c1ccccc1 (stereo not given) | 6.2 | 6.8 | 
31 | CCO/C(O)=C1\C(COCCNC)=NC(C)=C(C(=O)OC)C1c1ccccc1OC (stereo not given) | 7.1 | 7.2 | 
32 | CCO/C(O)=C1\C(COCCN2CCNCC2)=NC(C)=C(C(=O)OC)C1c1ccccc1Cl (stereo not given) | 7.4 | 6.8 | 
33 | CCO/C(O)=C1\C(COCCN2CCN(CCN(CC)CC)CC2)=NC(C)=C(C(=O)OC)C1c1ccccc1Cl (stereo not given) | 7.1 | 6 | 

Reference: ChEMBL document CHEMBL1123472, “Long-acting dihydropyridine calcium antagonists. 1. 2-Alkoxymethyl derivatives incorporating basic substituents” (J Med Chem, 1986)
